Screens (PubChem)
Only a selection was taken, and hits are over-represented in it overall.
T cruzi growth-1 – blocks T. cruzi growth in NIH3T3 culture | inhibition, % at 8.34 µM | 5.9% of 77,000 active | T. cruzi beta-gal in NIH3T3, GalScreen luminescence, 90 h | AID 624255;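 active = mean inhibition above about 93%, with at least 55% of replicates each passing it, limit read from the data, passing the limit was not always enough; inconclusive = only one of those two conditions holds; inactive = neither condition holds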
IDH1 mut inh – blocks human IDH1 R132H reductase activity. inhibition, % at 10 µM. diaphorase/resazurin fluorescence, 60 min. 0.18% of 70,000 active. O75874; in the data active = inhibition above about 34%; inconclusive = no clear call, values can overlap the other calls; inactive = below about 11%;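 note: 0% = DMSO and 100% = no enzyme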
Target sequence (O75874 whole entry R132H): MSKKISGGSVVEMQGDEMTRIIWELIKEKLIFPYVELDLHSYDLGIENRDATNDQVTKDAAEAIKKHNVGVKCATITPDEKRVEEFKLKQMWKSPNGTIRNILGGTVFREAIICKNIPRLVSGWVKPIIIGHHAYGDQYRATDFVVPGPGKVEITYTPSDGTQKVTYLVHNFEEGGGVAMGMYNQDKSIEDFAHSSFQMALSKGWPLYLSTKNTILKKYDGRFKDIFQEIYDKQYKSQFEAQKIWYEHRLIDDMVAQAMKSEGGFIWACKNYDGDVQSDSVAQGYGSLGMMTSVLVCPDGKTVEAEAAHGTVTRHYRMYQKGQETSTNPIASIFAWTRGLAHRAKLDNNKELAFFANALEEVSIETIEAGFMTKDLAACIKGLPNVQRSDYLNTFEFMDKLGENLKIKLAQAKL
GASC1 inh – blocks human GASC-1 (KDM4C) demethylase activity. inhibition, % at 12.5 µM. GST-KDM4C 2-372, H3K9me3 peptide, LANCE TR-FRET. Q9H3R0. 0.15% of 96,000 active. AID 720574;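 active = mean replicate inhibition above about 25%, with at least 55% of replicates also reaching it, limit read from the data, passing the limit was not always enough; inconclusive = only one of those two conditions met; inactive = neither condition met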
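reagent = H3K9me3 peptide substrate, Fe(II), 2-oxoglutarate | system = GST-tagged GASC-1 (JMJD2C) catalytic fragment, aa 2-372 | amount = enzyme final amount 10 nM | read-out = Fall in 671/618 emission ratio as inhibition | medium = HEPES buffer, pH 7.5, plus ascorbate | schedule = 30 min reaction, 60 min detection, RT | measured by = LANCE TR-FRET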
T cruzi growth-2 – inhibitors of T. cruzi proliferation | shares compounds with T cruzi growth-1 | T. cruzi beta-gal in NIH3T3, GalScreen luminescence, 90 h | inhibition, % at 8.35 µM | 72% of 5,600 active;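 active = mean replicate inhibition above about 95% and at least 55% of replicates individually reaching it, limit read from the data; inconclusive = only one of the two criteria is met; inactive = neither criterion is met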
T cruzi growth-3 – inhibitors of T. cruzi proliferation; T. cruzi beta-gal in NIH3T3, GalScreen luminescence, 90 h; inhibition, % at 2.09 µM; AID 651740; shares compounds with T cruzi growth-1; 21% of 5,600 active;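 active = mean inhibition above about 95%, with at least 55% of replicates also reaching it, limit read from the data; inconclusive = meets just one of the two conditions; inactive = meets neither condition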;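 note: plate controls were neutral control median for no effect and positive control median for full effect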
3T3 cytotox – NIH/3T3 (mouse) viability loss | 14% of 5,600 active | NIH/3T3 viability, CellTiter-Glo ATP luminescence, 90 h | cytotoxicity (signal decrease), % at 8.35 µM | shares compounds with T cruzi growth-1;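 active = mean signal decrease across replicates above about 35% based on untreated-well scatter, with enough replicates individually passing, limit read from the data; inconclusive = no rule stated though some were filed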;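 note: 0% = median of neutral control wells and 100% = median of positive control wells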
3T3 cytotox 2 – cytotoxicity in mouse NIH/3T3 fibroblasts. shares compounds with T cruzi growth-1. NIH/3T3 viability, CellTiter-Glo ATP luminescence, 90 h. inhibition, % at 24.9 µM. 56% of 5,600 active;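 active = mean loss of cell viability signal at or above a set limit, and enough replicates individually reaching it; inconclusive = meets only the mean limit or only the replicate share; inactive = meets neither condition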;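 note: 0% = median of neutral control wells and 100% = median of positive control wells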
The depositor's hits bear a star.

Results for CCN(CC(=O)Nc1ccc(C(N)=O)cc1)S(=O)(=O)c1ccc(F)cc1 ?
IDH1 mut inh: 0

What do the screens show for `COC(=O)c1ccc(OCC(=O)Nc2ccc(C(C)=O)cc2)cc1`?
IDH1 mut inh: 0

What do the screens show for `C[C@@H]1CN([C@H](C)CO)C(=O)c2cc(NC(=O)Nc3ccccc3)ccc2O[C@@H](C)CCCCO[C@@H]1CN(C)Cc1ccc2c(c1)OCO2`?
T cruzi growth-1: inconclusive; IDH1 mut inh: 1; GASC1 inh: 0; T cruzi growth-2: 87; T cruzi growth-3: 92; 3T3 cytotox: 94*; 3T3 cytotox 2: 103*

Results for CCCc1cc(=O)[nH]c(SCC(=O)Nc2cccc(F)c2)n1 ?
IDH1 mut inh: 0

How did N#C[C@H]1[C@H](c2ccc(C#Cc3ccc(F)cc3)cc2)[C@H](CO)N1C(=O)C1CCC1 do in these assays?
T cruzi growth-1: 99*; GASC1 inh: -2; T cruzi growth-2: 112*; T cruzi growth-3: 72; 3T3 cytotox: 11; 3T3 cytotox 2: 83*

What do the screens show for `O=C(CCSc1nnc(-c2cccc([N+](=O)[O-])c2)o1)Nc1ccc(Br)cc1`?
IDH1 mut inh: 1

What do the screens show for `O=C(c1ccccc1)N1CC[C@@H]2[C@@H](CO)Nc3ccc(-c4ccccc4F)cc3[C@@H]21`?
T cruzi growth-1: 108*; GASC1 inh: -4; T cruzi growth-2: 108*; T cruzi growth-3: 79; 3T3 cytotox: 8; 3T3 cytotox 2: inconclusive

What do the screens show for `C[C@@H]1CN([C@@H](C)CO)C(=O)c2cc(NC(=O)C3CCCCC3)ccc2O[C@H]1CN(C)Cc1ccc(-c2ccccc2)cc1`?
T cruzi growth-1: 110*; GASC1 inh: 0; T cruzi growth-2: 102*; T cruzi growth-3: 100*; 3T3 cytotox: 16; 3T3 cytotox 2: 7

Results for CN(C)C(=O)c1cccc(-c2ccc([C@@H]3[C@H]4CN(C(=O)C5CCCC5)CCCCN4[C@H]3CO)cc2)c1 ?
T cruzi growth-1: 80

Results for Cc1cc(Oc2ccccc2)nc(SCCOc2ccccc2)n1 ?
IDH1 mut inh: 0

Results for COc1cc(O)c(C(=O)c2c(C)cc(O)cc2OC)c(O)c1 ?
IDH1 mut inh: 0

What do the screens show for `CCc1cnc(N2[C@@H](C#N)[C@@H](c3ccccc3)[C@@H]2CO)s1`?
T cruzi growth-1: -3; GASC1 inh: 0

What do the screens show for `CC(C)CC#Cc1ccc2c(c1)O[C@H](CN(C)C(=O)c1cccc(F)c1)[C@@H](C)CN([C@@H](C)CO)S2(=O)=O`?
T cruzi growth-1: 126*; IDH1 mut inh: -2; GASC1 inh: -1; T cruzi growth-2: 99*; T cruzi growth-3: 102*; 3T3 cytotox: 25; 3T3 cytotox 2: 106*

Results for C[C@@H]1CN([C@H](C)CO)C(=O)c2cc(C#CC3CCCCC3)cnc2O[C@@H]1CN(C)S(=O)(=O)c1ccccc1 ?
T cruzi growth-1: inconclusive; IDH1 mut inh: 0; GASC1 inh: -1; T cruzi growth-2: 106*; T cruzi growth-3: 76; 3T3 cytotox: 12; 3T3 cytotox 2: 91*

How did C[C@@H]1CN([C@H](C)CO)S(=O)(=O)c2ccc(C3=CCCCC3)cc2O[C@H]1CN(C)C(=O)Cc1ccncc1 do in these assays?
T cruzi growth-1: 100*; GASC1 inh: 1; T cruzi growth-2: 103*; T cruzi growth-3: 66; 3T3 cytotox: 28; 3T3 cytotox 2: 36*

What do the screens show for `O=C(COc1ccc(F)cc1)Nc1sc2c(c1C(=O)NC1CCS(=O)(=O)C1)CCCC2` (centres undefined)?
IDH1 mut inh: 1

What do the screens show for `Cc1ccc2nc(-c3ccc(NC(=O)CS(=O)(=O)Cc4ccccc4)cc3)sc2c1`?
IDH1 mut inh: 0

Results for COc1ccc(C(Nc2ccccn2)c2cc(Cl)c3cccnc3c2O)cc1[N+](=O)[O-] (centres undefined) ?
IDH1 mut inh: 0

What do the screens show for `COc1ccc(CCNS(=O)(=O)c2ccc(OC)c(Cl)c2Cl)cc1OC`?
IDH1 mut inh: 1

What do the screens show for `CC=Cc1ccc2n(c1=O)C[C@H]1[C@H](CO)[C@@H](C(=O)NCCC)[C@@H]2N1CC1CCOCC1` (mixture of isomers)?
T cruzi growth-1: -12; GASC1 inh: -1

Results for C[C@@H]1CN([C@H](C)CO)C(=O)c2cc(NC(=O)Cc3ccccc3)ccc2O[C@@H]1CN(C)Cc1ccc(-c2ccccc2)cc1 ?
T cruzi growth-1: 114*; IDH1 mut inh: 1; GASC1 inh: -2; T cruzi growth-2: 113*; T cruzi growth-3: 83; 3T3 cytotox: 19; 3T3 cytotox 2: 78*

What do the screens show for `CCOC(=O)c1c(NC(=O)CSc2nc3ccccc3[nH]2)sc2c1CCCC2`?
IDH1 mut inh: 0

Results for O=C(CN(C1CCCCC1)S(=O)(=O)c1ccc(Cl)cc1)Nc1ccc(F)cc1F ?
IDH1 mut inh: 0

Results for CC(NS(=O)(=O)c1ccc(F)cc1)C(=O)Nc1ccccc1F (centres undefined) ?
IDH1 mut inh: 0

Results for C[C@H](CO)N1C[C@H](C)[C@H](CN(C)Cc2ccncc2)Oc2cc(-c3ccccc3F)ccc2S1(=O)=O ?
T cruzi growth-1: 106*; GASC1 inh: 1; T cruzi growth-2: 93; T cruzi growth-3: 91; 3T3 cytotox: 59*; 3T3 cytotox 2: 76*

What do the screens show for `N#C[C@H]1[C@H](c2ccc(C#Cc3ccc(F)cc3)cc2)[C@H](CO)N1C(=O)Nc1ccc(F)cc1`?
T cruzi growth-1: 95; GASC1 inh: -2

How did Cc1ccc(-c2nn(-c3ccc(C)cc3)c3c2cnc2c(F)cccc23)cc1 do in these assays?
IDH1 mut inh: -1

How did Cc1ccnc(NS(=O)(=O)c2ccc(NC(=O)c3cc4c(s3)CCCC4)cc2)n1 do in these assays?
IDH1 mut inh: 1
